Data on 21 compounds can be found in ChEMBL document CHEMBL1148311, “Synthesis of novel potent dipeptidyl peptidase IV inhibitors with enhanced chemical stability: interplay between the N-terminal amino acid alkyl side chain and the cyclopropyl group of alpha-aminoacyl-l-cis-4,5-methanoprolinenitrile-based inhibitors” (J Med Chem, 2004).

In series [1] the target is Dipeptidyl peptidase 4 (Sus scrofa, UniProt P22411). Put plainly: In vitro inhibition of porcine Dipeptidylpeptidase IV.
Series [2] is described as follows: Half-life in phosphate buffer at 39.5 C and pH 7.2. It counts as ADME. The essentials: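 Aqueous solution stability of the dipeptide nitriles in phosphate buffer, pH 7.2, 39.5 °C. Reaction rate followed as disappearance of starting material by reverse-phase HPLC.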

Chain of Dipeptidyl peptidase 4 (P22411 whole entry): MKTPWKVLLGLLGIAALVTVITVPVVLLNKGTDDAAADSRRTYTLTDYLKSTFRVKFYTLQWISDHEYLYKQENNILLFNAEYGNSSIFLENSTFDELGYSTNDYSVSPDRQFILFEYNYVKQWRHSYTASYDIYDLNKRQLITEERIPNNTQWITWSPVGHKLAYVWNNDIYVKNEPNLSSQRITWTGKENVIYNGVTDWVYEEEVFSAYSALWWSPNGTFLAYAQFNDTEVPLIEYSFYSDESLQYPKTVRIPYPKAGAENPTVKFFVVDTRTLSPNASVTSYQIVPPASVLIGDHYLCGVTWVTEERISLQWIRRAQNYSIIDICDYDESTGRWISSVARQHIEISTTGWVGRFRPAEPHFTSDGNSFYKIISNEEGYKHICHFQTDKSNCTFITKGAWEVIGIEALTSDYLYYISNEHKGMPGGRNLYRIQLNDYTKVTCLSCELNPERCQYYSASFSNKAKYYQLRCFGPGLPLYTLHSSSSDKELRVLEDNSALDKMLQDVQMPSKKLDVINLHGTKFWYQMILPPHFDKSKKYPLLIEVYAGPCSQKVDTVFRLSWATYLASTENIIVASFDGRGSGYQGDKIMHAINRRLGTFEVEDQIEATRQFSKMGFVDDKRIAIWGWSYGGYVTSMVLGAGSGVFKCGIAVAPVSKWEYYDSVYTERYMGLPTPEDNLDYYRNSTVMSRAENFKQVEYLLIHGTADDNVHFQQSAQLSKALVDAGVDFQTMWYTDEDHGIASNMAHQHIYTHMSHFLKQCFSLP

With `CC1(C(N)C(=O)N2C(C#N)C[C@@H]3C[C@@H]32)CCCCC1` (some centres undefined), the inhibition constant Ki (commonly a measure of affinity in units of concentration, obtained from inhibition or displacement) in series [1] stood at 8 nM.
Turning to `CC(C)(C)[C@H](N)C(=O)N1CCC[C@H]1C#N.O=C(O)C(F)(F)F`, in series [2], the half-life (usually the time in which the quantity being followed falls by half) was 27 h.
The compound `CCC(C)[C@H](N)C(=O)N1C(C#N)C[C@@H]2C[C@@H]21.O=C(O)C(F)(F)F` (some centres undefined) had a half-life in series [2] of 22 h. Besides, affinity in series [1] was put at a Ki of 25 nM.
With `CN[C@H](C(=O)N1C(C#N)C[C@@H]2C[C@@H]21)C(C)C` (some centres undefined), the affinity in series [1] corresponds to a Ki of 1940 nM.
As for `CCC(C)[C@H](N)C(=O)N1C[C@H]2C[C@H]2C1C#N.O=C(O)C(F)(F)F` (some centres undefined), the half-life in series [2] was 4 h. Also, the Ki in series [1] is 15 nM.
In series [1], `CCC(C)[C@H](N)C(=O)N1C(C#N)C[C@H]2C[C@H]21` (some centres undefined) displayed an inhibitory constant (Ki) of 1620 nM.
As for `CC(C)[C@H](N)C(=O)N1C(C#N)C[C@H]2C[C@H]21.O=C(O)C(F)(F)F` (some centres undefined), the half-life in series [2] was 28 h. In addition, the Ki in series [1] was found to be 29 nM.
In the same order, the values of `CC(C)[C@H](N)C(=O)N1C[C@H]2C[C@H]2C1C#N.O=C(O)C(F)(F)F` (some centres undefined) are 2 h and 12 nM.
In series [1], `N#CC1C[C@@H]2C[C@@H]2N1C(=O)C(N)C1CCC1` (some centres undefined) displayed a Ki of 12 nM. That is a double-digit nanomolar value.
In turn, `CC1(C(N)C(=O)N2C(C#N)C[C@@H]3C[C@@H]32)CCCC1.O=C(O)C(F)(F)F` (some centres undefined) had a half-life in series [2] of 24 h. The compound also came in with a Ki in series [1] of 7 nM.
Take `CCC(C)[C@H](N)C(=O)N1CC[C@@H]2C[C@@]21C#N` (some centres undefined): in series [1], the Ki was determined as 7500 nM.
Take `N#CC1C[C@@H]2C[C@@H]2N1C(=O)C1CCCCN1` (some centres undefined): the Ki in series [1] was determined as 10000 nM.
Same read-out and setting: next, `N#CC1C[C@@H]2C[C@@H]2N1C(=O)C(N)C1CCCC1` (some centres undefined): 4 nM.
In series [2], `N#CC1C[C@@H]2C[C@@H]2N1C(=O)C(N)C1CCCCC1.O=C(O)C(F)(F)F` (some centres undefined) showed a half-life of 19 h. Further, in series [1], the Ki turned out to be 15 nM.
In turn, `CC(C)(C)[C@H](N)C(=O)N1C[C@H]2C[C@H]2C1C#N.O=C(O)C(F)(F)F` (some centres undefined) showed a half-life in series [2] of 4 h. Moreover, the affinity in series [1] corresponds to a Ki of 14 nM.
Regarding `CSCC[C@H](N)C(=O)N1C(C#N)C[C@@H]2C[C@@H]21` (some centres undefined), in series [1], the Ki was 135 nM.
As to `N#CC1C[C@@H]2C[C@@H]2N1C(=O)[C@@H](N)Cc1c[nH]c2ccccc12` (some centres undefined), the Ki in series [1] worked out at 230 nM.
In series [1], `CC1(C(N)C(=O)N2C(C#N)C[C@@H]3C[C@@H]32)CCC1` (some centres undefined) registered a Ki of 11 nM.
In turn, `CCC(C)C(N)C(=O)N1CCC[C@H]1C#N.Cl` (some centres undefined) had a half-life in series [2] of 5 h.
Take `CC(C)(C)[C@H](N)C(=O)N1C(C#N)C[C@@H]2C[C@@H]21` (some centres undefined): the half-life in series [2] was 42 h. In addition, the affinity in series [1], expressed as Ki, was 7 nM.
On to `N#CC1C[C@@H]2C[C@@H]2N1C(=O)[C@@H](N)Cc1ccccc1` (some centres undefined), for which, in series [1], the Ki stood at 65 nM. In other words, the double-digit nanomolar range.
